# Assay results of several laboratories.
# Target: Protein kinase C iota type (PRKCI, Homo sapiens, UniProt P41743)
# One construct used (P41743 1-596): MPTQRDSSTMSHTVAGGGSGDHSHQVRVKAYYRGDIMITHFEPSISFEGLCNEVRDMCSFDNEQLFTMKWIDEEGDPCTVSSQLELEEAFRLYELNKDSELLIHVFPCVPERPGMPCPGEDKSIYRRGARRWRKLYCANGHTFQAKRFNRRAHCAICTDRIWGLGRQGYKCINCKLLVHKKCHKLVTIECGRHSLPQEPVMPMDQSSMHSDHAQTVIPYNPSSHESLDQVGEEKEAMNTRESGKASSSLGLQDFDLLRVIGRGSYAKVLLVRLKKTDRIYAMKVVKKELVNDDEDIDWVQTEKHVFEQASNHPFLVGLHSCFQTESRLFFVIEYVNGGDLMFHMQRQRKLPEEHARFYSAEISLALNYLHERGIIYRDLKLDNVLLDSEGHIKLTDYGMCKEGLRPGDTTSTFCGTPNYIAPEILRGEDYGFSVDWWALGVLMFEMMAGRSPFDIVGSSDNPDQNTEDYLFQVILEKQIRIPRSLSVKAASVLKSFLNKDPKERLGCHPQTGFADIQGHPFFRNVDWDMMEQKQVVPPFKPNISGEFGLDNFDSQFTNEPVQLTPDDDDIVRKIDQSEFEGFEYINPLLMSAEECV
SMILES,read-out,method,concentration,remaining binding
COc1ccnn2ncc(-c3ccnc(N(C)C)n3)c12,binding,,1 µM,74%
O=C(Nc1c[nH]nc1C(=O)NC1CCNCC1)c1cc(F)cc(F)c1,binding,competition with immobilised ligand,1 µM,84%
O=C(c1ccc(Nc2ncc(Cl)c(-c3cc4ccccc4s3)n2)cc1)N1CCC(N2CCCC2)CC1,binding,competition with immobilised ligand,1 µM,72%
COc1ccc2c(c1)O[C@@H](c1ccc(OC)c(OC)c1)C[C@H]2NC(=O)C1(c2ccc3c(c2)OC(F)(F)O3)CC1,cell-free assay,competition with immobilised ligand,1 µM,92%
Nc1ncc2c(n1)-c1c([nH]c3ccc(C#CC4CC4)cc13)CCCC2,binding,competition with immobilised ligand,1 µM,89%
COc1ncc2cc3ccccc3nc2c1C#N,cell-free assay,competition with immobilised ligand,5 µM,100%
CN(C)c1ncnc(-c2ccc3nc(Nc4cc(CN5CCN(C(=O)CC(F)(F)F)CC5)ccn4)[nH]c3c2)c1Cl,cell-free assay,competition with immobilised ligand,1 µM,79%
O=C(c1ccc(Nc2nccc(-c3cc4ccccc4s3)n2)cc1)N1CCC(N2CCCC2)CC1,binding,competition with immobilised ligand,1 µM,54%
N#Cc1ccc(Nc2ccc3[nH]c(=O)[nH]c3c2)c(Cl)c1,cell-free assay,competition with immobilised ligand,1 µM,86%
c1cnn2ncc(-c3ccnc(N4CCC45COC5)n3)c2c1,binding,,1 µM,58%
Cc1c(NC(=O)c2cc(C(N)=O)nc3cc(F)ccc23)c(C(F)(F)F)nn1Cc1ccc(C(C)(C)C)cc1,cell-free assay,competition with immobilised ligand,1 µM,98%
O=C(c1ccc(Nc2ncc(Cl)c(-c3ccc(Cl)s3)n2)cc1)N1CCC(N2CCCC2)CC1,binding,competition with immobilised ligand,1 µM,98%
C[C@@H](c1ccc(-n2cnc3c(N)ncnc32)cc1)N1CCc2nn(C)c(Cc3ccccc3)c2C1=O,binding,competition with immobilised ligand,0.1 µM,82%
CC1CCCN1c1nccc(-c2cnn3ncccc23)n1 (stereo not drawn),binding,,1 µM,100%
c1cncc(-c2cccc(Nc3nccc(NC4CCCCC4)n3)c2)c1,binding,competition with immobilised ligand,10 µM,78%
CN(CCCC(F)(F)F)c1nccc(-c2cnn3ncccc23)n1,binding,,1 µM,100%
NS(=O)(=O)c1cc(NC(=O)C2(c3ccccc3Cl)CC2)ccc1Oc1cccc(Cl)c1,cell-free assay,competition with immobilised ligand,1 µM,98%
C[C@@H]1CCN(c2nccc(-c3cnn4ncccc34)n2)C1,binding,,1 µM,64%
O=C(Nc1cccnn1)N1CC(C/C=C/c2cncc(Oc3ccc(C(F)(F)F)cn3)n2)C1,cell-free assay,competition with immobilised ligand,1 µM,96%
CN(C)c1nccc(-c2cnn3ncccc23)n1,binding,,1 µM,81%
COc1cnc(Nc2cccc(S(N)(=O)=O)c2)nc1N1CCN(c2ccccc2)C(=O)C1,binding,competition with immobilised ligand,1 µM,96%
